Activity calls are given as the source filed them. The rule behind the calls is not given here.
Assays:
[1] = Intrinsic clearance in human microsomes; type: ADME, Microsome
[2] = Tmax in Beagle dog at 30 mg/kg, po; type: ADME, organism-based, Canis lupus familiaris; conditions: in vivo
Summary of the method: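 Dogs dosed orally at 30, 100 or 300 mg/kg, N = 2 per dose.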

[3] = Dissociation constant, pKa of the compound; type: physicochemical
[4] = AUC (0 to 24 hrs) in Sprague-Dawley rat at 100 mg/kg, po; type: ADME, organism-based; parameters: dose 100 mg/kg, time < 24 hr, route oral; conditions: in vivo
[5] = target: Voltage-gated inwardly rectifying potassium channel KCNH2 (Homo sapiens, UniProt Q12809); assay: Inhibition of human ERG at 100 uM
Rattus norvegicus = assay: Antidiabetic activity in po dosed Zucker fa/fa rat assessed as reduction in blood glucose AUC administered daily for 21 days followed by OGTT at 1 hr after compound dosing and measured 60 mins post glucose challenge by oral glucose tolerance test; type: functional
[6] = Drug metabolism in dog hepatocytes assessed as glucuronidation; type: ADME, cell-based, Canis lupus familiaris, Hepatocyte
[7] = target: T1, Peroxisome proliferator-activated receptor alpha (Homo sapiens) (UniProt Q07869); assay: Displacement of [3H]-agonist from human PPARalpha expressed in baculovirus infecetd Sf9 cells system up to 30 uM after 10 hrs in presence of DR2 by scintillation proximity assay
T1 sequence (whole entry): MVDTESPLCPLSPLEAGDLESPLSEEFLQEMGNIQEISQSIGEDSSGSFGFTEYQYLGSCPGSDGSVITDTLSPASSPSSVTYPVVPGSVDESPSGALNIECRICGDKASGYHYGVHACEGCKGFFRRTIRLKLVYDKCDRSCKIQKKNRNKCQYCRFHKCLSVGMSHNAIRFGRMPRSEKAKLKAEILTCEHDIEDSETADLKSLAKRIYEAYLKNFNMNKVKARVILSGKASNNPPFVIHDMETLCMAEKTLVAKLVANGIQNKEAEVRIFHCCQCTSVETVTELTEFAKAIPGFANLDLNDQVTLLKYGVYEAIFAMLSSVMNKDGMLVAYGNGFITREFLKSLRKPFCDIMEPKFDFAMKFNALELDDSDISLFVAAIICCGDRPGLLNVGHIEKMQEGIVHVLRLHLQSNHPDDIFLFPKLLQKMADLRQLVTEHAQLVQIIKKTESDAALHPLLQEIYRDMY
Summary of the method: (§1)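 PPAR alpha, delta and gamma binding and functional activity were each tested at concentrations up to 30 µM.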

3T3-L1 = assay: Induction of adipogenesis in mouse 3T3L1 cells; type: functional, cell-based
Summary of the method: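 Adipogenesis was assessed in 3T3-L1 cells.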

[8] = Cmax in Beagle dog at 100 mg/kg, po; type: ADME, organism-based, Canis lupus familiaris; parameters: dose 100 mg/kg, route oral; conditions: in vivo
[9] = Cmax in Beagle dog at 300 mg/kg, po; type: ADME, organism-based, Canis lupus familiaris; parameters: dose 300 mg/kg, route oral; conditions: in vivo
[10] = Volume of distribution at steady state in Beagle dog at 1 mg/kg, iv; type: ADME, organism-based, Canis lupus familiaris; conditions: in vivo, read-out: Vdss
[11] = target: T2, Peroxisome proliferator-activated receptor delta (Homo sapiens) (UniProt Q03181); assay: Displacement of [3H]-agonist from human PPARdelta expressed in baculovirus infecetd Sf9 cells system up to 30 uM after 10 hrs in presence of DR2 by scintillation proximity assay; summary of the method: as §1
T2 sequence (whole entry): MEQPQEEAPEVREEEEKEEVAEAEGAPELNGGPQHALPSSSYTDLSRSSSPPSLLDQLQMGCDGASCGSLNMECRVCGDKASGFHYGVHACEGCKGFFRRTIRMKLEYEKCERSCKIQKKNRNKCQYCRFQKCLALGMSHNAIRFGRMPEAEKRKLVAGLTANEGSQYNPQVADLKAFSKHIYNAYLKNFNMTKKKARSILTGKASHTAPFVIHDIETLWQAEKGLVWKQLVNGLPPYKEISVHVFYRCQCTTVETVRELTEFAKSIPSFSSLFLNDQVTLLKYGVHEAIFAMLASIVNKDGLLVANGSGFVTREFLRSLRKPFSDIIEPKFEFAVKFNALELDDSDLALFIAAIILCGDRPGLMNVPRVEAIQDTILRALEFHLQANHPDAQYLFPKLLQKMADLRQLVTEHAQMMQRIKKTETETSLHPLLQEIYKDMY

[12] = Oral bioavailability in Beagle dog at 3 mg/kg; type: ADME, organism-based, Canis lupus familiaris; conditions: in vivo
Summary of the method: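 Fasted dogs dosed orally at 3 mg/kg. […] Bioavailability is derived relative to the 1 mg/kg IV dose.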

[13] = Metabolic stability in mouse microsomes assessed as compound metabolized after 30 mins; type: ADME, Microsome; conditions: read-out: Drug metabolism
Summary of the method: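 Compound incubated 30 min with liver microsomes from mouse, rat, dog or human. Percent of compound metabolized recorded, as mean (SEM, n).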

[14] = AUC (0 to 24 hrs) in Sprague-Dawley rat at 1 mg/kg, iv; type: ADME, organism-based; parameters: dose 1 mg/kg, time < 24 hr, route intravenous; conditions: in vivo
Cytochrome P450 2D6 = Cytochrome P450 2D6 (Homo sapiens, UniProt P10635); assay: Inhibition of human CYP2D6; type: ADME
[15] = Initial plasma concentration in Sprague-Dawley rat at 1 mg/kg, iv; type: ADME, organism-based

Sequence of Voltage-gated inwardly rectifying potassium channel KCNH2 (Q12809 whole entry): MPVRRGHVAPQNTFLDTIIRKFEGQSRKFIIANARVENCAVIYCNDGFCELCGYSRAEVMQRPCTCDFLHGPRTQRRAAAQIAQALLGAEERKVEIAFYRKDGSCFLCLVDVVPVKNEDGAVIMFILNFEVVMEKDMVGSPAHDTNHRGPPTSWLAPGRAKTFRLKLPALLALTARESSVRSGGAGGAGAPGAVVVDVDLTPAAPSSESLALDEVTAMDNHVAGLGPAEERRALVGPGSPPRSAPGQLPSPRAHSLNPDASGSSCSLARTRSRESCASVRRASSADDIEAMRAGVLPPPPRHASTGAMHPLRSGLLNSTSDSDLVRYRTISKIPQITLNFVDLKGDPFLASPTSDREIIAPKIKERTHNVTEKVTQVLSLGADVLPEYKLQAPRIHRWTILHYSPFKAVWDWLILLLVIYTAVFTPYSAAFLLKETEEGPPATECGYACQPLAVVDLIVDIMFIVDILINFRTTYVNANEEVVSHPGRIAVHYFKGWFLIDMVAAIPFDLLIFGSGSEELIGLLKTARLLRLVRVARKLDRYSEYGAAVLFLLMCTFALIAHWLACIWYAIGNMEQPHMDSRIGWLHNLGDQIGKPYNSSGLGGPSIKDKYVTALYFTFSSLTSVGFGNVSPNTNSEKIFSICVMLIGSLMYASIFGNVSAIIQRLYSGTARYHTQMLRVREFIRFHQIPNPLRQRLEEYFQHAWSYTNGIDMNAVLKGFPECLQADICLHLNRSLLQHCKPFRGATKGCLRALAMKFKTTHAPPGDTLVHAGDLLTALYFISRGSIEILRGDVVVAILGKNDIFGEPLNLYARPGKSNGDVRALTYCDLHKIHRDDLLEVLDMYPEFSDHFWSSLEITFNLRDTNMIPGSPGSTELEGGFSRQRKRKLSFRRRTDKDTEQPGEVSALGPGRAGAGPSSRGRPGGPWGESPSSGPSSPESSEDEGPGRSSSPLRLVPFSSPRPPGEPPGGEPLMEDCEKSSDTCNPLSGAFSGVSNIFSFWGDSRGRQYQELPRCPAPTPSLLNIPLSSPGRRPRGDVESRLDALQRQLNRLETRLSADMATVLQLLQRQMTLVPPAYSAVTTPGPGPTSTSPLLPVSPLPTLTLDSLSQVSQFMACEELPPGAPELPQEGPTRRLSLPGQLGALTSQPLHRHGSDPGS
Sequence of Cytochrome P450 2D6 (P10635 whole entry): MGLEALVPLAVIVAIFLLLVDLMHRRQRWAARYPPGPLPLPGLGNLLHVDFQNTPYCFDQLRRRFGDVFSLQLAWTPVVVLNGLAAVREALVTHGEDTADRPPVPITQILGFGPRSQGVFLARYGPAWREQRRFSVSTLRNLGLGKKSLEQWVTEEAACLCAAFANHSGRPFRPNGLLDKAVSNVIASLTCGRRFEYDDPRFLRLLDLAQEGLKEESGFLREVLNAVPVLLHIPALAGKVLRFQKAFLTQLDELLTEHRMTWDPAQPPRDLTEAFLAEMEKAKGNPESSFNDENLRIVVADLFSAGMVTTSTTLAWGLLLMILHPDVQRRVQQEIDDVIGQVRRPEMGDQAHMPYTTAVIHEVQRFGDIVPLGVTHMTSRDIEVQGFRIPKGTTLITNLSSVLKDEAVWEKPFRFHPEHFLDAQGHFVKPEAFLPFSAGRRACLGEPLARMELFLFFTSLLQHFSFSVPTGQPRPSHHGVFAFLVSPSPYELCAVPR

K [1]: < 0.0009 h⁻¹
Tmax [2]: 2 h
pKa [3]: 4.3
AUC(0-t) at 24 h [4]: 2870 µg·h/mL
Drug metabolism [6]: Metabolite_Detected
Activity [7]: inactive
Cmax [8]: 260 µg/mL
Cmax [9]: 277 µg/mL
Vd [10]: 0.27 L/kg
Activity [11]: inactive
bioavailability [12]: 83%
metabolised at 0.5 h [13]: 7%
AUC(0-t) at 24 h [14]: 12.7 µg·h/mL
IC50 (Cytochrome P450 2D6): > 60 µM
C0 [15]: 4.34 µg/mL
Compound: CC#C[C@@H](CC(=O)O)c1ccc(OCc2ccc3nc(-c4c(C)cccc4C)nn3c2)cc1
inhibition (INH) [5]: Not Active
ED90 (Rattus norvegicus): 5 mg/kg
Activity (3T3-L1): inactive

Reference: ChEMBL document CHEMBL4024777, “Discovery of LY3104607: A Potent and Selective G Protein-Coupled Receptor 40 (GPR40) Agonist with Optimized Pharmacokinetic Properties to Support Once Daily Oral Treatment in Patients with Type 2 Diabetes Mellitus” (J Med Chem, 2018)
